Source: PubChem
A selection: hits, their analogues and other compounds. The true share with any hit is near 2.3%.
F508del corr: F508del CFTR correction, initial screen, CFBE line, single point. CFBE cells, YFP halide quenching; stimulated with forskolin plus potentiator P3; % fluorescence drop versus neutral controls. 0.36% of 350,000 active. activity (quench increase), % at 7.58 µM. AID 720511, 2013;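 active = mean added fluorescence quench of at least 8% versus neutral control, with both replicates also reaching 8%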;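 also: cells transiently co-express mutant CFTR-F508del with the halide-sensitive YFP; corrector assay measuring rescue of mutant channel to the surface after 24 h compound exposure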
FN deposition inh: inhibitors of fibronectin matrix deposition, primary screen, AH1F cells, Alexa488-fibronectin fluorescence, plate reader; inhibition, % at 12.6 µM; 0.086% of 350,000 active; AH1F fibroblasts, overnight;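 active = mean inhibition across replicates of 30% or more, regardless of how many single replicates reach that level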;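 also: positive control wells lacked labelled fibronectin entirely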
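test system = AH1F fibroblasts assembling fluorescent fibronectin matrix | quantity = 10000 AH1F cells per well | buffer or medium = DMEM plus 2% serum, read in PBS | doses = single dose, pinned | incubation = 1 h cell attachment, overnight exposure to compound and label | detection = fluorescence at 485 nm excitation, 525 nm emission | read-out basis = inhibition from reduced deposited-fibronectin fluorescence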
PAX8 inh HTS: inhibitors of PAX8-driven TPO luciferase reporter, primary screen, RMG-I cells, single concentration; SteadyGlo, 24 h; inhibition, % at 12.6 µM; 1.2% of 360,000 active;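 active = mean replicate inhibition at least 60% with every replicate also reaching 60%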;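 also: luciferase light reporting Pax8 driven TPO promoter activity; plate controls were median of neutral control wells for no effect and mitoxantrone controls for full effect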
Env fusion inh: inhibitors of HIV-1 Env-driven cell-cell fusion, primary screen, HeLa-JRFL effector, CEM21 target cells, luciferase; inhibition, % at 12.3 µM; 1.1% of 360,000 active; AID 651610, 2012;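 active = mean replicate inhibition score of at least 50 and every replicate individually at or above 50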;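 also: 0% = plate neutral controls and 100% = maraviroc near 300 nM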
EWS-Fli inh: EWS/Fli-driven NR0B1 reporter inhibitors, primary screen, A673 cells, NR0B1 luciferase, luminescence, MLPCN library; viability-normalised; inhibition, % at 12.6 µM; 0.67% of 350,000 active; AID 651661, 2012;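 active = mean inhibition of at least 50% after viability correction, with every replicate also passing that limit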;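 also: firefly luciferase signal divided by Alamar Blue viability fluorescence both relative to DMSO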
PGC1a acetyl inh: inhibitors of PGC1a acetylation signal, primary screen, cell-based, U2OS, AlphaScreen, inhibitor mode. 0.17% of 350,000 active. AlphaScreen anti-acetyl-lysine; with virally co-expressed GCN5 acetyltransferase. inhibition, % at 15.6 µM. AID 651687, 2012;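 active = every replicate shows inhibition of at least 40%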;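 also: 0% = neutral control wells and 100% = positive control wells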
Numbers without * were called inactive; ? = inconclusive; nt = no result shown; [ ] = another dose, or the depositor's remark.

SMILES	F508del corr	FN deposition inh	PAX8 inh HTS	Env fusion inh	EWS-Fli inh	PGC1a acetyl inh
COc1ccc(-c2nc3c(C(=O)NCCN(C)C)cccc3c3ccccc23)cc1	11*	-3	-3	3	4	1
Cc1ccc(C(=O)Nc2ccc3c(c2)OCCO3)cc1	0	1	50	-141	69*	nt
O=C(Cc1ccccc1)Nc1cccc(S(=O)(=O)N2CCCCCC2)c1	2	4	0	nt	9	nt
CCC(=O)N1CC2(CN(Cc3ccc(Cl)cc3)C2)c2c(n(C)c3cc(OC)ccc23)[C@@H]1CO	3	nt	-5	nt	0	-23
CCNc1cc2c(cc1O)CCC1C2CCC2(C)C(O)CCC12 (stereo not drawn)	0	5	-7	-29	19	-7
Cc1cc2nc(-c3ccc[nH]c3=O)[nH]c2cc1C	-1	-3	57	25	62*	nt
CCCc1nc([N+](=O)[O-])c(S(=O)(=O)c2ccccc2)n1CC(C)C	-2	nt	86*	8	-24	nt
CC1=C(C(=O)Nc2ccccn2)C(c2cn(C)nc2C)C2=C(CCCC2=O)N1 (stereo not drawn)	2	-8	14	-2	-4	nt
C[C@@H]1CCCCO[C@@H](CN(C)C(=O)Nc2ccc3c(c2)OCO3)[C@H](C)CN([C@H](C)CO)C(=O)c2cc(NC(=O)NC3CCCCC3)ccc2O1	2	nt	19	29[16.7 µM]	-3	-5
Cc1ccccc1-c1ccc([C@@H]2[C@H](CO)N3CCCCN(C(=O)Nc4cccc(F)c4)C[C@@H]23)cc1	-8	nt	108*	nt	61*	-52
COCC(=O)N1CC[C@H]2[C@H](CO)Nc3ccc(-c4cccc(C(=O)N(C)C)c4)cc3[C@H]21	-2	-7	1	nt	4	9
COCc1c(C#N)c(NCc2cc(OC)c(OC)c(OC)c2)nc(C)c1[N+](=O)[O-]	-1	2	-1	57*	31	nt
Cc1noc(C)c1NC(=O)Nc1ccc2c(c1)CC(=O)N([C@@H](C)CO)C[C@H](C)[C@H](CN(C)CC1CCCCC1)O2	-1	nt	nt	-24[16.7 µM]	6	8
COc1ccc(S(=O)(=O)NC[C@@H]2CC[C@H]3[C@H](CN3Cc3cc(F)ccc3F)O2)cc1	2	nt	-9	60*[16.7 µM]	29	5
O=C(OC1CCCCC1)c1ccc(NC(=O)C2CCCCC2)cc1	nt	nt	nt	nt	nt	-13
C[C@@H]1CN([C@H](C)CO)C(=O)Cc2cc(NC(=O)C3CC3)ccc2O[C@H]1CN(C)C	-2	5	6	-7[16.7 µM]	nt	3
CCS(=O)(=O)N1CCCCN2[C@H](CO)[C@H](c3ccc(-c4ccccc4F)cc3)[C@@H]2C1	-2	nt	-12	nt	-14	2
C[C@@H]1CCCCO[C@@H](CN(C)Cc2ccc(Cl)c(Cl)c2)[C@@H](C)CN([C@H](C)CO)C(=O)c2cc(NC(=O)Nc3ccc(F)cc3)ccc2O1	0	nt	48	-26[16.7 µM]	2	14
COc1ccccc1-c1ccc([C@@H]2[C@@H](C#N)N(C(=O)C3CC3)[C@@H]2CO)cc1	0	-1	-4	8[16.7 µM]	5	-5
CCOCCOC(=O)C(C)Oc1ccc(Oc2ncc(Cl)cc2Cl)cc1 (stereo not drawn)	0	-2	71*	nt	4	-7
Cc1ccc(C(=O)NCC(=O)Nc2ccc3c(c2)CCC3)cc1	1	-4	nt	-12	-43	1
CCCCOc1ccc(/C=C/C(=O)OCC(=O)N2CC(=O)Nc3ccccc32)cc1OCC	-6	-3	16	61*	25	nt
CC(=O)Nc1ccc(/C=C(\C#N)C(=O)NCc2ccccc2)cc1	nt	33*	15	15	8	-1
COc1ccc(S(=O)(=O)N(C)C[C@@H]2OCCCC[C@H](C)Oc3ccc(NS(=O)(=O)c4ccc(C)cc4)cc3C(=O)N([C@@H](C)CO)C[C@@H]2C)cc1	0	nt	42	32[16.7 µM]	12	-8
COC(=O)C1=CN(c2ccc(OC)cc2OC)C(N)=C(C#N)C1c1ccccc1F (stereo not drawn)	9.8*	nt	22	-172	53*	nt
SMILES	F508del corr	FN deposition inh	PAX8 inh HTS	Env fusion inh	EWS-Fli inh	PGC1a acetyl inh
CCOC(=O)C1=C(C)Nc2ccccc2N=C1N	-3	-4	-7	-4	4	7
COc1cc(CNCCN2CCOCC2)ccc1OCc1cccc(Cl)c1	nt	nt	nt	nt	nt	-4
C[C@@H]1CCCCO[C@@H](CN(C)C(=O)Nc2ccc(C(F)(F)F)cc2)[C@H](C)CN([C@@H](C)CO)C(=O)c2cc(NC(=O)Nc3ccc(C(F)(F)F)cc3)ccc2O1	-1	-13	77*	36[16.7 µM]	-14	-5
COc1ccc(S(=O)(=O)N2CCCCN3[C@H](CO)[C@H](c4ccc(C#CC(C)C)cc4)[C@H]3C2)cc1	0	5	77*	nt	35	-11
CC(C)CC#Cc1ccc2c(c1)O[C@@H](CN(C)C(=O)Nc1ccccc1)[C@H](C)CN([C@H](C)CO)S2(=O)=O	1	-5	nt	-7[16.7 µM]	26	4
CC(=O)Nc1ccc2c(c1)C(=O)N(C)C[C@H](C)[C@@H](CN(C)C(=O)NC(C)C)O2	nt	5	nt	nt	nt	nt
CO[C@@H]1CN(C)C(=O)c2ccc(NC(=O)C3CCOCC3)cc2OC[C@@H](C)N(CC2CC2)C[C@@H]1C	0	5	-1	nt	7	-18
Nc1c(S(=O)(=O)c2cccs2)c2nc3ccccc3nc2n1CCc1ccccc1	nt	-2	nt	81*	nt	nt
C=C[C@H](Cc1ccccc1)N(Cc1ccccc1)S(=O)(=O)N(Cc1ccccc1)[C@H](C=C)Cc1ccccc1	4	14	3	61*	28	nt
C[C@@H]1CN([C@H](C)CO)C(=O)c2cc(NC(=O)Nc3ccc(C(F)(F)F)cc3)ccc2O[C@@H](C)CCCCO[C@@H]1CN(C)Cc1ccccc1	2	-3	109*	?	25	-17
CCOc1cc(CNCc2ccncc2)cc(Br)c1OCc1ccc(F)cc1	nt	-6	nt	63*	nt	-5
Cc1nc2ccccc2n1CC(=O)NN	0	4	6	9	-3	nt
Cc1ccc(N(C(=O)Cc2c[nH]c3ccccc23)C(C(=O)NC2CCCCC2)c2ccco2)cc1 (stereo not drawn)	nt	-4	nt	84*	nt	13
COc1ccc(CCNC(=O)c2cc(C(=O)c3cc(Cl)ccc3O)cn(CCc3ccc(OC)cc3)c2=O)cc1	nt	-3	80*	11	nt	-9
COC(=O)c1cc(OC)c(OC)cc1NC(=S)Nc1cc(Cl)ccc1OC	-2	6	78*	nt	3	nt
C/C(=N\NC(=O)c1cc(C)nc2ccccc12)c1ccncc1	1	nt	1	-7	nt	6
CCN(CC)C(=O)c1ncn2c1C(=O)N[C@@H](C)C2	-2	-28	-9	45	-3	nt
